According to publication PMC5604227 (Biochemistry, 2016):
Values joined by “and” are separate entries in the source; they are usually repeats but may differ in a detail not shown here. Equal values may be shown once.

Columns and labels:
[1] = target: C146S-dUMP complex (Escherichia coli, UniProt P0A884, C146S); type: binding, E. coli; details: 5 °C
[2] = target: T1, wild-type TSase (Escherichia coli, UniProt P0A884); set-up: species or system E. coli
Outline: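 1H-13C HSQC of wild-type TSase with dUMP bound, U-[2H,13C,15N] ILV-methyl labelled (Ile δ1 only; Leu/Val one methyl protonated). Fraction of the covalently bound state taken from the relative intensities of its assigned resonances. Forward covalent-bond formation rate calculated from that fraction and a prior literature bond-breakage rate (H5 solvent exchange, 0.01 min−1, similar pH and temperature).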

[3] = target: T2, C146S TSase (Escherichia coli, UniProt P0A884, C146S); assay: ITC of dUMP binding to C146S TSase; set-up: species or system E. coli
[4] = system: TSase (wild-type and C146S); set-up: species or system E. coli
[5] = target: T1, wild-type TSase; details: ITC; cited from earlier work
[6] = target: T2, C146S TSase; details: cited from earlier work
[7] = C146S relative to wild-type, 25 °C

T1 sequence (P0A884 whole entry): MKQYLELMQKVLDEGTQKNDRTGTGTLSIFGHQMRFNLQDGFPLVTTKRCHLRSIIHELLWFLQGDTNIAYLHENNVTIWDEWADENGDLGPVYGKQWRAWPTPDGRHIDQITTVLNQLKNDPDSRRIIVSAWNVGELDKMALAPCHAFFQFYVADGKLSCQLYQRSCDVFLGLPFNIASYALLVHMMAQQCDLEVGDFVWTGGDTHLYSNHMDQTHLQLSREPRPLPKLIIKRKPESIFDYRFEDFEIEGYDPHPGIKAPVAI
T2 sequence (P0A884 whole entry C146S): as the sequence (P0A884 whole entry) above, with C146S counted along it
Chain of C146S-dUMP complex (P0A884 whole entry C146S, one chain of several): as the sequence (P0A884 whole entry) above, with C146S counted along it

Cc1nc2ccc(CN(C)c3ccc(C(=O)N[C@@H](CCC(=O)O)C(=O)O)s3)cc2c(=O)[nH]1 [Raltitrexed]
cooperativity ρ [1]: 1.3 ± 0.3

O=c1[nH]c(=O)n([C@H]2C[C@H](O)[C@@H](COP(=O)(O)O)O2)cc1F [5F-dUMP]
population of the minor (covalent) state relative to dUMP complex ([2]; wild-type TSase complex): significantly increased

O=c1ccn([C@H]2C[C@H](O)[C@@H](COP(=O)(O)O)O2)c(=O)[nH]1 [dUMP]
fold weaker dUMP binding [3, 7]: 18 fold and 20 fold | ΔΔG°bind penalty for formation of the dUMP complex [3, 7]: 1.7 kcal/mol | change in TΔS° per binding event ([3]; C146S vs wild-type): ~1 kcal/mol | sum of calorimetric TΔΔS° values for both binding events ([3]; C146S vs wild-type): -1.7 kcal/mol | fraction of covalently bound state ([2]; wild-type dUMP complex, from resonance intensities): 19% and ~20% | total TΔΔS°conf associated with binding both dUMP molecules ([4]; scaled to probes in the dimer, C146S vs wild-type): -2.08 ± 0.18 kcal/mol | ΔS°conf opposing binding of each dUMP molecule ([4]; wild-type TSase): ~1 kcal/mol | change in protonation state on binding (loss of proton per binding event) [5]: less than 0.1 proton | fold weaker KD of C146S for dUMP than wild-type [6]: ~2 fold
